Screening results as filed in PubChem.
The list is not random: actives were taken first. Their share in the collection is about 12%.
Dynein cargo inh = blocks dynein driven cargo transport along microtubules | 3617.4 mouse cells, GR-EGFP nuclear translocation imaging; test concentration mostly 20 µM; stimulated with dexamethasone, 1 µM; hits give low values | z-score, hits read low | 0.47% of 220,000 active | AID 1381;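 active means plate z-score of nuclear minus cytoplasmic receptor signal below a set negative limit, without overly bright fluorescence or cell loss, cut at about -3.5 in these data, passing the limit was not always enough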;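 further: z-score of nuclear minus cytoplasmic ring GR-EGFP intensity difference per well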
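Buffer or medium: tetracycline-free induction medium containing charcoal-stripped FBS / Reagent: dexamethasone agonist, 1.0 µM final, for 30 min / Technique: automated 10x imaging of fixed Hoechst-stained cells / Times: induction 48 h, compound 1 h, agonist 30 min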
CHOP inh = inhibitors of CHOP induction in ER stress response; CHO-K1 CHOP-promoter luciferase, tunicamycin-induced, 15-18 h; 3.8% of 220,000 active; inhibition, % at 10 µM;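 active means compounds that reduced the stress-induced luciferase reporter signal by more than about 70% of percent inhibition, limit read from the data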;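 further: 0% = tunicamycin plus vehicle and 100% = wells without tunicamycin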
MT stabilizer = stabilizes microtubules in HeLa cells | 0.83% of 200,000 active | % tubulin-high responders, % at 10 µM | HeLa tubulin immunostaining HCS, 24 h; share of cells brighter than vehicle mean+2SD;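 active means plate Z-score above 3 for both tubulin-high and condensed-nucleus cell shares, with cell loss under 80%, at 10 µM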;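 further: anti alpha tubulin signal scored within the nucleus-defined area of each cell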
Autophagy HCS = modulators of autophagy; MEF GFP-LC3 puncta imaging; test concentration mostly 10 µM; calls only at 10 µM (by protocol); 0.98% of 190,000 active; AID 463193;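 active means percentage of spot-positive cells more than 3 SD above its plate mean, without a fluorescence outlier flag or 80% toxicity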;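 further: spot-positive cell cutoff set from DMSO-treated cells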
L major viab = inhibitors of Leishmania major promastigote growth; Leishmania major promastigotes, resazurin fluorescence viability; 9% of 200,000 active; inhibition, % at 10 µM; in the data active means inhibition above about 50%;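 further: promastigotes grown with compound for 44 hours at 28 °C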
bCat nuc transl = alters nuclear translocation of beta-catenin in HeLa cells; immunofluorescence imaging; nuclear translocation activity, % at 5 µM; 0.3% of 190,000 active;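 active means nuclear translocation activity above 50% at 5 µM, with a well cell count of 50 or more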;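 further: per-cell ratio of nuclear to cytoplasmic median beta-catenin stain intensity; plate controls were DMSO negative control for no effect and GSK-3 inhibitor IX positive control for full effect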
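assay system = human HeLa cells, endogenous beta-catenin | times = compound treatment 24 h, 37°C, 5% CO2 | detection = Anti-beta-catenin immunofluorescence on PFA-fixed, Triton-permeabilized cells, DAPI nuclei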
The depositor's hits bear a star.

`CCCN(Cc1ccc(N(CC)CC)cc1)CC1CC1` gave Dynein cargo inh -0.82, CHOP inh 9, MT stabilizer 3, Autophagy HCS inactive, L major viab 76* and bCat nuc transl 1.
Screening Cc1ccc(C(=O)N/C(=C\c2ccc(-c3cc(Cl)ccc3Cl)o2)C(=O)NCc2cccnc2)cc1 returned Dynein cargo inh -0.55, CHOP inh 17, MT stabilizer 2, Autophagy HCS inactive, L major viab 38 and bCat nuc transl -4.
Screening CC1(c2cc([N+](=O)[O-])cc([N+](=O)[O-])c2)CC(C)(C)N(C(=O)c2ccccc2)c2ccccc21 (stereo not given) returned Dynein cargo inh -0.23, CHOP inh -7, MT stabilizer 3, Autophagy HCS inactive, L major viab 98* and bCat nuc transl -6.
For CC(=O)c1c(C)[nH]c(C(=O)N2CCN(c3cc(Cl)ccc3C)CC2)c1C the results were Dynein cargo inh -0.34, CHOP inh 27, MT stabilizer 53*, Autophagy HCS inactive and L major viab 33.
Screening O=c1[nH]cnc2c1sc1nc3c(c(-c4ccc(Cl)cc4)c12)CCC3 returned Dynein cargo inh 0.016, CHOP inh 85*, MT stabilizer 4, Autophagy HCS inactive, L major viab 3 and bCat nuc transl -4.
CN(C)Cc1ccccc1Sc1ccccc1Br was read as Dynein cargo inh -0.64, CHOP inh 24, MT stabilizer 3, Autophagy HCS inactive, L major viab 18 and bCat nuc transl 0.
CCOC(=O)C1(Cc2cccc(OC)c2)CCN(Cc2cccc3c2OCO3)CC1 was read as Dynein cargo inh 0.19, CHOP inh 28, MT stabilizer 4, Autophagy HCS inactive, L major viab 54* and bCat nuc transl -2.
CCOC(=O)c1sc2nc(C)c3c(c2c1N)CC(C)(C)OC3 was read as Dynein cargo inh 1.6, CHOP inh 31, MT stabilizer 1, Autophagy HCS inactive and L major viab 9.
Cc1nc2ccccc2c(=O)n1N(c1ccccc1)c1ccccc1 was read as Dynein cargo inh -0.25, CHOP inh 12, MT stabilizer 7, Autophagy HCS inactive, L major viab 34 and bCat nuc transl -1.
Screening O=C(CCOc1ccccc1)Nc1ccc([N+](=O)[O-])cc1 returned Dynein cargo inh -0.69, CHOP inh 10, MT stabilizer 2, Autophagy HCS inactive, L major viab -5 and bCat nuc transl -2.
For O=C(CCCCCNc1nc(=S)[nH]c2ccccc12)N1CCN(c2ccccn2)CC1 the results were Dynein cargo inh -0.1, CHOP inh 42, MT stabilizer 3, Autophagy HCS inactive, L major viab 57* and bCat nuc transl 1.
Screening O=C1c2ccccc2C(=O)N1/N=C/c1ccc(O)c(O)c1O returned Dynein cargo inh 0.78, CHOP inh -7 and bCat nuc transl 0.
For Nc1nc(-c2cccc(NS(=O)(=O)c3ccccc3)c2)cs1 the results were Dynein cargo inh -0.032, CHOP inh 2, MT stabilizer 2, Autophagy HCS inactive, L major viab 59* and bCat nuc transl 2.
For CSc1nnc(CSc2cc(C)nc(N(C)C)n2)o1 the results were Dynein cargo inh -0.4, CHOP inh -37, MT stabilizer 3, Autophagy HCS inactive, L major viab 0 and bCat nuc transl 2.
For O=C1CCCC2=C1C(c1ccncc1)c1c(nc(SCc3ccccc3Cl)[nH]c1=O)N2 (stereo not given) the results were Dynein cargo inh 1.9, CHOP inh 18, MT stabilizer 5, Autophagy HCS inactive, L major viab -9 and bCat nuc transl 0.
`CCN1C(=O)CC(c2ccco2)Sc2ccccc21` (stereo not given) gave Dynein cargo inh 0.93, CHOP inh -14, MT stabilizer 5, Autophagy HCS inactive, L major viab 15 and bCat nuc transl 0.
`O=C(Cc1n[nH]c(=O)c2ccccc12)NCc1ccc(Cl)cc1` gave Dynein cargo inh -0.39, CHOP inh 9 and bCat nuc transl 0.
For C[C@@H](NC(=O)c1coc(=O)c(Br)c1)c1ccccc1 the results were Dynein cargo inh -1.8, CHOP inh 36, MT stabilizer 4, Autophagy HCS inactive, L major viab 2 and bCat nuc transl 50.
